In ChEMBL document CHEMBL2321851, “Synthesis and biological evaluation of novel coumarin-pyrazoline hybrids endowed with phenylsulfonyl moiety as antitumor agents” (Eur J Med Chem, 2013):
Active and inactive are the calls of the source. No cut-off for these calls is given here.

molecular target: PI3-kinase p110-alpha/p85-alpha (Homo sapiens) (UniProt P27986+P42336); test: Inhibition of PI3K p110alpha/p85alpha (unknown origin) at 50 uM by ADP-Glo assay; type: protein-complex assay
Method in brief: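 Active PI3K p110α/p85α with peptide substrate, run in duplicate in kinase assay buffer. Stocks were 250 µM compound and 250 µM ATP (5 µl each in 25 µl). Reaction ran 30 min at 30 °C and was stopped with ADP-Glo reagent (40 min), then detection reagent (30 min), with luminescence read out. Blank lacked substrate and was subtracted; single-dose screen at 50 µM.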

Compound | inhibition [%]
COc1ccc2ccc(=O)oc2c1C1=NN(S(=O)(=O)c2ccccc2)C(c2cccs2)C1 (stereo unspecified) | < 5
COc1ccc2ccc(=O)oc2c1C1=NN(S(=O)(=O)c2ccccc2)C(c2ccc(SC)cc2)C1 (stereo unspecified) | < 5

system: EKVX; test: Growth inhibition of human EKVX cells at 10 uM after 48 hrs by sulforhodamine B assay; type: functional, cell-based
Method in brief: (§1)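 Single-dose primary screen at 10^-5 M across the ~60-line panel grown in RPMI 1640 with 5% FBS and 2 mM glutamine, 48 h exposure at 37 °C. Cells TCA-fixed and SRB-stained, absorbance at 515 nm. Output is percent growth of treated versus untreated control cells.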

Compound | growth inhibition (GI)
COc1ccc2ccc(=O)oc2c1C1=NN(S(=O)(=O)c2ccccc2)C(c2cccs2)C1 (stereo unspecified) | inactive
COc1ccc2ccc(=O)oc2c1C1=NN(S(=O)(=O)c2ccccc2)C(c2ccc(C)o2)C1 (stereo unspecified) | inactive
COc1ccc2ccc(=O)oc2c1C1=NN(c2ccc(S(N)(=O)=O)cc2)C(c2ccc(C)o2)C1 (stereo unspecified) | inactive
COc1ccc2ccc(=O)oc2c1C1=NN(S(=O)(=O)c2ccccc2)C(c2ccc(SC)cc2)C1 (stereo unspecified) | inactive

system: HCT-116; test: Growth inhibition of human HCT116 cells at 10 uM after 48 hrs by sulforhodamine B assay; type: functional, cell-based; method in brief: as §1

Compound | growth inhibition (GI)
COc1ccc2ccc(=O)oc2c1C1=NN(S(=O)(=O)c2ccccc2)C(c2cccs2)C1 (stereo unspecified) | inactive
COc1ccc2ccc(=O)oc2c1C1=NN(S(=O)(=O)c2ccccc2)C(c2ccc(C)o2)C1 (stereo unspecified) | inactive
COc1ccc2ccc(=O)oc2c1C1=NN(c2ccc(S(N)(=O)=O)cc2)C(c2ccc(C)o2)C1 (stereo unspecified) | inactive
COc1ccc2ccc(=O)oc2c1C1=NN(S(=O)(=O)c2ccccc2)C(c2ccc(SC)cc2)C1 (stereo unspecified) | inactive

system: SN12C; test: Growth inhibition of human SN12C cells at 10 uM after 48 hrs by sulforhodamine B assay; type: functional, cell-based
Method in brief: (§2)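 NCI-60 one-dose primary screen at 10^-5 M. Cells grown in RPMI 1640 with 5% FBS and 2 mM L-glutamine and plated by doubling time. Preincubated 24 h at 37 °C under 5% CO2. Drug exposure 48 h. Cells fixed with cold TCA and stained with 0.4% SRB; absorbance read at 515 nm. Reported as percent growth of treated versus untreated control.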

Compound | growth inhibition (GI)
COc1ccc2ccc(=O)oc2c1C1=NN(S(=O)(=O)c2ccccc2)C(c2cccs2)C1 (stereo unspecified) | inactive
COc1ccc2ccc(=O)oc2c1C1=NN(S(=O)(=O)c2ccccc2)C(c2ccc(C)o2)C1 (stereo unspecified) | inactive
COc1ccc2ccc(=O)oc2c1C1=NN(c2ccc(S(N)(=O)=O)cc2)C(c2ccc(C)o2)C1 (stereo unspecified) | inactive
COc1ccc2ccc(=O)oc2c1C1=NN(S(=O)(=O)c2ccccc2)C(c2ccc(SC)cc2)C1 (stereo unspecified) | inactive

system: HT-29; test: Growth inhibition of human HT-29 cells at 10 uM after 48 hrs by sulforhodamine B assay; type: functional, cell-based; method in brief: as §1

Compound | growth inhibition (GI)
COc1ccc2ccc(=O)oc2c1C1=NN(S(=O)(=O)c2ccccc2)C(c2cccs2)C1 (stereo unspecified) | inactive
COc1ccc2ccc(=O)oc2c1C1=NN(S(=O)(=O)c2ccccc2)C(c2ccc(C)o2)C1 (stereo unspecified) | inactive
COc1ccc2ccc(=O)oc2c1C1=NN(c2ccc(S(N)(=O)=O)cc2)C(c2ccc(C)o2)C1 (stereo unspecified) | inactive
COc1ccc2ccc(=O)oc2c1C1=NN(S(=O)(=O)c2ccccc2)C(c2ccc(SC)cc2)C1 (stereo unspecified) | inactive

system: SR; test: Growth inhibition of human SR cells at 10 uM after 48 hrs by sulforhodamine B assay; type: functional, cell-based
Method in brief: (§3)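 NCI-60 one-dose primary screen at 10^-5 M. Cells were grown in RPMI 1640 with 5% FBS and 2 mM L-glutamine and plated at 5,000–40,000 cells/well depending on doubling time. After 24 h preincubation at 37 °C in 5% CO2, drug was added for 48 h. Cells were fixed with TCA and stained with SRB, and absorbance was read at 515 nm. Values are growth percent versus untreated control.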

Compound | growth inhibition (GI)
COc1ccc2ccc(=O)oc2c1C1=NN(S(=O)(=O)c2ccccc2)C(c2cccs2)C1 (stereo unspecified) | inactive
COc1ccc2ccc(=O)oc2c1C1=NN(S(=O)(=O)c2ccccc2)C(c2ccc(C)o2)C1 (stereo unspecified) | inactive
COc1ccc2ccc(=O)oc2c1C1=NN(c2ccc(S(N)(=O)=O)cc2)C(c2ccc(C)o2)C1 (stereo unspecified) | inactive
COc1ccc2ccc(=O)oc2c1C1=NN(S(=O)(=O)c2ccccc2)C(c2ccc(SC)cc2)C1 (stereo unspecified) | inactive

system: COLO 205; test: Growth inhibition of human COLO205 cells at 10 uM after 48 hrs by sulforhodamine B assay; type: functional, cell-based; method in brief: as §1

Compound | growth inhibition (GI)
COc1ccc2ccc(=O)oc2c1C1=NN(S(=O)(=O)c2ccccc2)C(c2cccs2)C1 (stereo unspecified) | inactive
COc1ccc2ccc(=O)oc2c1C1=NN(S(=O)(=O)c2ccccc2)C(c2ccc(C)o2)C1 (stereo unspecified) | inactive
COc1ccc2ccc(=O)oc2c1C1=NN(c2ccc(S(N)(=O)=O)cc2)C(c2ccc(C)o2)C1 (stereo unspecified) | inactive
COc1ccc2ccc(=O)oc2c1C1=NN(S(=O)(=O)c2ccccc2)C(c2ccc(SC)cc2)C1 (stereo unspecified) | inactive

system: UACC-62; test: Growth inhibition of human UACC62 cells at 10 uM after 48 hrs by sulforhodamine B assay; type: functional, cell-based; method in brief: as §3

Compound | growth inhibition (GI)
COc1ccc2ccc(=O)oc2c1C1=NN(S(=O)(=O)c2ccccc2)C(c2cccs2)C1 (stereo unspecified) | inactive
COc1ccc2ccc(=O)oc2c1C1=NN(S(=O)(=O)c2ccccc2)C(c2ccc(C)o2)C1 (stereo unspecified) | inactive
COc1ccc2ccc(=O)oc2c1C1=NN(c2ccc(S(N)(=O)=O)cc2)C(c2ccc(C)o2)C1 (stereo unspecified) | inactive
COc1ccc2ccc(=O)oc2c1C1=NN(S(=O)(=O)c2ccccc2)C(c2ccc(SC)cc2)C1 (stereo unspecified) | inactive

system: 786-0; test: Growth inhibition of human 786-0 cells at 10 uM after 48 hrs by sulforhodamine B assay; type: functional, cell-based; method in brief: as §1

Compound | growth inhibition (GI)
COc1ccc2ccc(=O)oc2c1C1=NN(S(=O)(=O)c2ccccc2)C(c2cccs2)C1 (stereo unspecified) | inactive
COc1ccc2ccc(=O)oc2c1C1=NN(S(=O)(=O)c2ccccc2)C(c2ccc(C)o2)C1 (stereo unspecified) | inactive
COc1ccc2ccc(=O)oc2c1C1=NN(c2ccc(S(N)(=O)=O)cc2)C(c2ccc(C)o2)C1 (stereo unspecified) | inactive
COc1ccc2ccc(=O)oc2c1C1=NN(S(=O)(=O)c2ccccc2)C(c2ccc(SC)cc2)C1 (stereo unspecified) | inactive

system: MDA-MB-468; test: Growth inhibition of human MDA-MB-468 cells at 10 uM after 48 hrs by sulforhodamine B assay; type: functional, cell-based; method in brief: as §2

Compound | growth inhibition (GI)
COc1ccc2ccc(=O)oc2c1C1=NN(S(=O)(=O)c2ccccc2)C(c2cccs2)C1 (stereo unspecified) | inactive
COc1ccc2ccc(=O)oc2c1C1=NN(S(=O)(=O)c2ccccc2)C(c2ccc(C)o2)C1 (stereo unspecified) | inactive
COc1ccc2ccc(=O)oc2c1C1=NN(c2ccc(S(N)(=O)=O)cc2)C(c2ccc(C)o2)C1 (stereo unspecified) | inactive
COc1ccc2ccc(=O)oc2c1C1=NN(S(=O)(=O)c2ccccc2)C(c2ccc(SC)cc2)C1 (stereo unspecified) | inactive

system: KM12; test: Growth inhibition of human KM12 cells at 10 uM after 48 hrs by sulforhodamine B assay; type: functional, cell-based; method in brief: as §1

Compound | growth inhibition (GI)
COc1ccc2ccc(=O)oc2c1C1=NN(S(=O)(=O)c2ccccc2)C(c2cccs2)C1 (stereo unspecified) | inactive
COc1ccc2ccc(=O)oc2c1C1=NN(S(=O)(=O)c2ccccc2)C(c2ccc(C)o2)C1 (stereo unspecified) | inactive
COc1ccc2ccc(=O)oc2c1C1=NN(c2ccc(S(N)(=O)=O)cc2)C(c2ccc(C)o2)C1 (stereo unspecified) | inactive
COc1ccc2ccc(=O)oc2c1C1=NN(S(=O)(=O)c2ccccc2)C(c2ccc(SC)cc2)C1 (stereo unspecified) | inactive

system: Hs-578T; test: Growth inhibition of human Hs 578T cells at 10 uM after 48 hrs by sulforhodamine B assay; type: functional, cell-based; method in brief: as §1

Compound | growth inhibition (GI)
COc1ccc2ccc(=O)oc2c1C1=NN(S(=O)(=O)c2ccccc2)C(c2cccs2)C1 (stereo unspecified) | inactive
COc1ccc2ccc(=O)oc2c1C1=NN(S(=O)(=O)c2ccccc2)C(c2ccc(C)o2)C1 (stereo unspecified) | inactive
COc1ccc2ccc(=O)oc2c1C1=NN(c2ccc(S(N)(=O)=O)cc2)C(c2ccc(C)o2)C1 (stereo unspecified) | inactive
COc1ccc2ccc(=O)oc2c1C1=NN(S(=O)(=O)c2ccccc2)C(c2ccc(SC)cc2)C1 (stereo unspecified) | inactive
